One experiment has as its system Candida albicans. As to the kind of experiment: Antimicrobial activity against Candida albicans after 24 hrs. It counts as functional. The procedure, abridged:
(§1)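 Broth microdilution per NCCLS guidelines in MOPS-buffered RPMI 1640. Starting inoculum was 1-5 × 10^3 cfu/mL, and plates were incubated at 35 °C. MIC was read spectrophotometrically at 492 nm after 24–48 h for yeasts and 72–96 h for mycelial fungi.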

In a further experiment the test system is Cryptococcus neoformans. The experiment is described as follows: Antimicrobial activity against Cryptococcus neoformans after 24 hrs. It counts as functional. The procedure, abridged:
as §1

The next experiment deals with Sporothrix schenckii. The experiment is described as follows: Antimicrobial activity against Sporothrix schenckii after 24 hrs. It counts as functional. The procedure, abridged: as §1
Another experiment deals with Candida parapsilosis. As to the kind of experiment: Antimicrobial activity against Candida parapsilosis ATCC 22019 after 24 hrs. It counts as functional. The settings on record: Lodderomyces parapsilosis, ATCC 22019, 24 h. The procedure, abridged: as §1
In a further experiment the test system is Klebsiella pneumoniae. The experiment is described as follows: Antimicrobial activity against Klebsiella pneumoniae after 24 hrs. It counts as functional. The procedure, abridged: (§2)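 NCCLS microdilution in Mueller Hinton broth. Strains were grown 24 h on nutrient agar at 37 °C, suspended at about 1.0–2.0 × 10^7 cells/mL (McFarland-matched) in saline with 0.05% Tween 20, then diluted 100 µL into 10 mL medium. Compounds were taken from a 1 mg/mL DMSO stock as twofold dilutions, top final 50 µg/mL. Incubation was 35 °C in a moist, dark chamber, and MIC was read spectrophotometrically at 24 h.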

The subject of a further experiment is Escherichia coli. The experiment is described as follows: Antimicrobial activity against Escherichia coli after 24 hrs. Format: functional. The procedure, abridged: as §2
A further experiment relates to Pseudomonas aeruginosa. As to the kind of experiment: Antimicrobial activity against Pseudomonas aeruginosa after 24 hrs. It counts as functional. The procedure, abridged:
as §2

A further experiment relates to Staphylococcus aureus. As to the kind of experiment: Antimicrobial activity against Staphylococcus aureus after 24 hrs. Format: functional. The procedure, abridged:
as §2

Another experiment deals with Aspergillus fumigatus. As to the kind of experiment: Antimicrobial activity against Aspergillus fumigatus after 72 to 96 hrs.
The subject of experiment [1] is Trichophyton mentagrophytes. The experiment is described as follows: Antimicrobial activity against Trichophyton mentagrophytes after 72 to 96 hrs.

In brackets after ≈: the same amount, converted by molar mass. Where only a bound is given, the exact number is not on record here.

The text below walks through data of ChEMBL document CHEMBL1157043, “An eco-friendly synthesis and antimicrobial activities of dihydro-2H-benzo- and naphtho-1,3-oxazine derivatives” (Eur J Med Chem, 2010).

By MIC is commonly meant the lowest concentration found to suppress growth. Low values mean a more susceptible organism, high ones a less susceptible organism. For the compound `c1ccc(N2COc3ccc4ccccc4c3C2)cc1`, the MIC with Candida albicans was 50 mg/L (≈ 191 µM); against Cryptococcus neoformans, above 50 mg/L; in the experiment on Sporothrix schenckii, 25 mg/L (≈ 95.7 µM); with Candida parapsilosis it was above 50 mg/L; against Klebsiella pneumoniae, above 50 mg/L; in the experiment on Escherichia coli, 50 mg/L (≈ 191 µM). Besides, the MIC is 50 mg/L (≈ 191 µM) against Pseudomonas aeruginosa, above 50 mg/L with Staphylococcus aureus, above 50 mg/L in the experiment with Aspergillus fumigatus and above 50 mg/L in [1].

On to `c1ccc(CN2COc3ccc4ccccc4c3C2)cc1`, for which the MIC is above 50 mg/L against Candida albicans; above 50 mg/L with Cryptococcus neoformans; 50 mg/L (≈ 182 µM) in the experiment with Sporothrix schenckii; above 50 mg/L against Candida parapsilosis; above 50 mg/L in the experiment with Klebsiella pneumoniae; above 50 mg/L in the experiment with Escherichia coli. Further, the MIC was above 50 mg/L with Pseudomonas aeruginosa, above 50 mg/L in the experiment on Staphylococcus aureus, above 50 mg/L with Aspergillus fumigatus and 50 mg/L (≈ 182 µM) in experiment [1].

For the compound `CCCCN1COc2ccc3ccccc3c2C1`, the MIC against Candida albicans is above 50 mg/L; in the experiment with Cryptococcus neoformans it was 50 mg/L (≈ 207 µM); with Sporothrix schenckii it was 50 mg/L (≈ 207 µM); with Candida parapsilosis, above 50 mg/L; in the experiment on Klebsiella pneumoniae, above 50 mg/L; in the experiment with Escherichia coli, above 50 mg/L. The MIC is above 50 mg/L in the experiment with Pseudomonas aeruginosa, above 50 mg/L against Staphylococcus aureus, above 50 mg/L in the experiment on Aspergillus fumigatus and 25 mg/L (≈ 104 µM) in experiment [1].

Take `c1ccc(N2COc3ccccc3C2)cc1`: the MIC is above 50 mg/L against Candida albicans; above 50 mg/L in the experiment with Cryptococcus neoformans; 25 mg/L (≈ 118 µM) against Sporothrix schenckii; 50 mg/L (≈ 237 µM) in the experiment with Candida parapsilosis; above 50 mg/L against Klebsiella pneumoniae; 50 mg/L (≈ 237 µM) with Escherichia coli. The minimum inhibitory concentration (MIC) with Pseudomonas aeruginosa was above 50 mg/L; in the experiment on Staphylococcus aureus, above 50 mg/L; in the experiment on Aspergillus fumigatus, 50 mg/L (≈ 237 µM); in experiment [1], 25 mg/L (≈ 118 µM).

Regarding `Cc1cccc2c1OCN(c1ccccc1)C2`, the minimum inhibitory concentration (MIC) in the experiment on Candida albicans was 50 mg/L (≈ 222 µM); against Cryptococcus neoformans, above 50 mg/L; in the experiment with Sporothrix schenckii it was 25 mg/L (≈ 111 µM); in the experiment on Candida parapsilosis, 50 mg/L (≈ 222 µM); against Klebsiella pneumoniae it was above 50 mg/L; with Escherichia coli, 25 mg/L (≈ 111 µM). Moreover, the MIC is above 50 mg/L against Pseudomonas aeruginosa, 50 mg/L (≈ 222 µM) with Staphylococcus aureus, 50 mg/L (≈ 222 µM) against Aspergillus fumigatus and 25 mg/L (≈ 111 µM) in experiment [1].

`CC1(C)S[C@@H]2[C@H](NC(=O)[C@H](N)c3ccccc3)C(=O)N2[C@H]1C(=O)O` [AMPICILLIN]: the minimum inhibitory concentration (MIC) amounted to 0.39 mg/L (≈ 1.12 µM) against Klebsiella pneumoniae, 50 mg/L (≈ 143 µM) against Escherichia coli, 50 mg/L (≈ 143 µM) in the experiment with Pseudomonas aeruginosa and 0.19 mg/L (≈ 0.544 µM) against Staphylococcus aureus.

For `Cc1ccc2c(c1)CN(c1ccccc1)CO2`, the MIC against Candida albicans was above 50 mg/L; against Cryptococcus neoformans it was above 50 mg/L; against Sporothrix schenckii, 12.5 mg/L (≈ 55.5 µM); in the experiment with Candida parapsilosis, 50 mg/L (≈ 222 µM); in the experiment on Klebsiella pneumoniae it was 50 mg/L (≈ 222 µM); against Escherichia coli, 25 mg/L (≈ 111 µM). Moreover, the MIC is above 50 mg/L against Pseudomonas aeruginosa, 50 mg/L (≈ 222 µM) against Staphylococcus aureus, 50 mg/L (≈ 222 µM) in the experiment on Aspergillus fumigatus and 25 mg/L (≈ 111 µM) in experiment [1].

Regarding `Clc1ccc(Cl)c(N2COc3ccc4ccccc4c3C2)c1`, the MIC against Candida albicans was above 50 mg/L; in the experiment with Cryptococcus neoformans it was above 50 mg/L; against Sporothrix schenckii it was above 50 mg/L; against Candida parapsilosis, above 50 mg/L; with Klebsiella pneumoniae it was above 50 mg/L; against Escherichia coli it was 50 mg/L (≈ 151 µM). For the same compound, the MIC in the experiment with Pseudomonas aeruginosa is above 50 mg/L; against Staphylococcus aureus, above 50 mg/L; against Aspergillus fumigatus, above 50 mg/L; in experiment [1], 50 mg/L (≈ 151 µM).

As to `Clc1cc(Cl)c(N2COc3ccc4ccccc4c3C2)c(Cl)c1`, the MIC with Candida albicans, against Cryptococcus neoformans, against Sporothrix schenckii, with Candida parapsilosis, against Klebsiella pneumoniae and against Escherichia coli was above 50 mg/L in each case. Also, the MIC against Pseudomonas aeruginosa is above 50 mg/L; with Staphylococcus aureus, above 50 mg/L; in the experiment with Aspergillus fumigatus it was above 50 mg/L; in experiment [1] it was 50 mg/L (≈ 137 µM).

For `c1ccc2c(c1)CN(C1CCCCC1)CO2`, the minimal inhibitory concentration (MIC) in the experiment with Candida albicans, in the experiment on Cryptococcus neoformans, against Sporothrix schenckii, with Candida parapsilosis, in the experiment on Klebsiella pneumoniae and against Escherichia coli was above 50 mg/L each time. Further, the MIC in the experiment on Pseudomonas aeruginosa is above 50 mg/L; with Staphylococcus aureus, above 50 mg/L; with Aspergillus fumigatus, above 50 mg/L; in experiment [1], 50 mg/L (≈ 230 µM).

Consider `CCCCN1COc2ccccc2C1`, for which the MIC is above 50 mg/L in the experiment with Candida albicans; above 50 mg/L in the experiment with Cryptococcus neoformans; 50 mg/L (≈ 261 µM) with Sporothrix schenckii; above 50 mg/L with Candida parapsilosis; above 50 mg/L against Klebsiella pneumoniae; 50 mg/L (≈ 261 µM) with Escherichia coli. In addition, the MIC against Pseudomonas aeruginosa is above 50 mg/L; in the experiment on Staphylococcus aureus, above 50 mg/L; against Aspergillus fumigatus, above 50 mg/L; in experiment [1] it was 50 mg/L (≈ 261 µM).

With GENTAMICIN, the MIC against Klebsiella pneumoniae amounted to 0.78 mg/L; in the experiment on Escherichia coli, 0.78 mg/L; against Pseudomonas aeruginosa, 0.78 mg/L; against Staphylococcus aureus, 0.39 mg/L.
